ChEMBL document CHEMBL1128560, “Synthesis and structure-activity relationships of analogs of 2'-deoxy-2'-(3-methoxybenzamido)adenosine, a selective inhibitor of trypanosomal glycosomal glyceraldehyde-3-phosphate dehydrogenase” (J Med Chem, 1995)

Columns and labels:
[1] = TInhibition of glyceraldehyde-3-phosphate dehydrogenase in Leishmania mexicana
Summary of the method: (§1)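 Enzyme sources: human erythrocyte GAPDH, glycosomal GAPDH from T. brucei, and glycosomal GAPDH from L. mexicana. IC50 is the inhibitor concentration at which 50% of enzyme activity remains. Poorly soluble compounds were not tested above their solubility limit, and the remaining activity at that level was recorded instead.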

[2] = Inhibition of glyceraldehyde-3-phosphate dehydrogenase in Trypanosoma brucei; summary of the method: as §1
[3] = target: Glyceraldehyde-3-phosphate dehydrogenase (Homo sapiens, UniProt P04406); assay: Inhibition of Glyceraldehyde-3-phosphate dehydrogenase in human erythrocytes.; format: cell-based; summary of the method: as §1
Chain of Glyceraldehyde-3-phosphate dehydrogenase (P04406 whole entry): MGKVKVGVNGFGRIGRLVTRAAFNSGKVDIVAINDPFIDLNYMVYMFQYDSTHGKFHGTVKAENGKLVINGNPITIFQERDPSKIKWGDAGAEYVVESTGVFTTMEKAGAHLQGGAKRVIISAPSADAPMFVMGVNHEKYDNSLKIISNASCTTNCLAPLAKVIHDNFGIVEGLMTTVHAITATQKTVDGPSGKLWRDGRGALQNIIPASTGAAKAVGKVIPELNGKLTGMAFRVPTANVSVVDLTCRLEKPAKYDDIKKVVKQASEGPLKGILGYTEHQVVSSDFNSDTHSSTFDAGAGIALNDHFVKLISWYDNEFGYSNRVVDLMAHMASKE

For `Nc1ncnc2c1ncn2CCNC(=O)c1cccc(Cl)c1`, the IC50 [1] was over 4000 µM and the IC50 [2] was over 4000 µM.
`Nc1ncnc2c1ncn2CCNC(=O)c1cccc(F)c1` showed an IC50 [1] of over 4000 µM and an IC50 [2] of over 4000 µM.
`NCCn1c(-c2cccs2)nc2c(N)ncnc21` gave an IC50 [3] of 1800 µM, an IC50 [1] of 1600 µM and an IC50 [2] of 1800 µM.
Work on `Nc1ncnc2c1ncn2[C@@H]1CCC[C@H]1NC(=O)c1cccc(Br)c1` yielded an IC50 [3] of 1500 µM, an IC50 [1] of 700 µM and an IC50 [2] of 1500 µM.
In the case of `Cc1ccc(C(=O)NCCn2cnc3c(N)ncnc32)cc1`, the IC50 [1] is reported as over 4000 µM and the IC50 [2] is reported as over 2000 µM.
`Nc1ncnc2c1nc(-c1cccs1)n2[C@@H]1O[C@H](CO)[C@@H](O)[C@H]1O` showed an IC50 [3] of 1300 µM, an IC50 [1] of 500 µM and an IC50 [2] of 600 µM.
For `COc1cccc(C(=O)N[C@@H]2[C@H](O)[C@@H](CO)O[C@H]2n2cnc3c(N)ncnc32)c1`, the IC50 [3] was over 10000 µM, the IC50 [1] was 300 µM and the IC50 [2] was 2200 µM.
In the case of `COc1nc2c(N)ncnc2n1[C@@H]1O[C@H](CO)[C@@H](O)[C@H]1NC(=O)c1ccccc1`, the IC50 [3] is reported as over 10000 µM, the IC50 [1] is reported as 9000 µM and the IC50 [2] is reported as 9000 µM.
Compound `Nc1ncnc2c1nc(-c1cccs1)n2[C@@H]1O[C@H](CO)[C@@H](O)[C@H]1NC(=O)c1ccccc1` has an IC50 [3] of 1200 µM, an IC50 [1] of 500 µM and an IC50 [2] of 1200 µM.
`Nc1ncnc2c1ncn2[C@@H]1O[C@H](CO)[C@@H](O)[C@H]1NCc1ccccc1` showed an IC50 [3] of over 10000 µM, an IC50 [1] of over 10000 µM and an IC50 [2] of over 10000 µM.
With `Nc1ncnc2c1ncn2[C@@H]1O[C@H](CO)[C@@H](O)[C@H]1NC(=O)c1ccc2[nH]cnc2c1` the IC50 [3] was over 10000 µM, the IC50 [1] was 3000 µM and the IC50 [2] was 3000 µM.
In the case of `Nc1ncnc2c1ncn2[C@@H]1O[C@H](CO)[C@@H](O)[C@H]1NC(=O)c1cccc(Cl)c1`, the IC50 [3] is reported as over 2000 µM, the IC50 [1] is reported as 200 µM and the IC50 [2] is reported as 500 µM.
`CCOc1cccc(C(=O)N[C@@H]2[C@H](O)[C@@H](CO)O[C@H]2n2cnc3c(N)ncnc32)c1` gave an IC50 [3] of 600 µM, an IC50 [1] of 400 µM and an IC50 [2] of 500 µM.
In the case of `Nc1ncnc2c1ncn2[C@@H]1O[C@H](CO)[C@@H](O)[C@H]1NC(=O)c1ccc(-c2ccccc2)cc1`, the IC50 [3] is reported as 400 µM, the IC50 [1] is reported as 200 µM and the IC50 [2] is reported as 200 µM.
In the case of `Nc1ncnc2c1ncn2[C@@H]1O[C@H](CO)[C@@H](O)[C@H]1NC(=O)c1ccc2cccnc2c1`, the IC50 [3] is reported as over 2000 µM, the IC50 [1] is reported as 500 µM and the IC50 [2] is reported as 1000 µM.
For `CC(C)COC(=O)N[C@@H]1[C@H](O)[C@@H](CO)O[C@H]1n1cnc2c(N)ncnc21`, the IC50 [3] was over 10000 µM, the IC50 [1] was over 10000 µM and the IC50 [2] was over 10000 µM.
Compound `COc1cccc(C(=O)N[C@@H]2[C@H](O)[C@@H](CO)O[C@H]2n2cnc3c(N)nc(C)nc32)c1` has an IC50 [3] of over 10000 µM, an IC50 [1] of over 10000 µM and an IC50 [2] of over 10000 µM.
Compound `Nc1ncnc2c1nc(Br)n2[C@@H]1O[C@H](CO)[C@@H](O)[C@H]1NC(=O)c1ccccc1` has an IC50 [3] of over 10000 µM, an IC50 [1] of 3000 µM and an IC50 [2] of 6300 µM.
Work on `Cc1nc(N)c2[nH]cnc2n1` yielded an IC50 [3] of over 10000 µM, an IC50 [1] of 6000 µM and an IC50 [2] of 8000 µM.
For `Nc1ncnc2c1nc(-c1cccs1)n2CCNCc1ccccc1`, the IC50 [3] was 600 µM, the IC50 [1] was 400 µM and the IC50 [2] was 500 µM.
In the case of `Nc1ncnc2c1ncn2[C@@H]1CCC[C@H]1NC(=O)c1ccccc1`, the IC50 [1] is reported as over 4000 µM and the IC50 [2] is reported as over 4000 µM.
Work on `COc1cccc(C(=O)N[C@@H]2CCC[C@H]2n2cnc3c(N)ncnc32)c1` yielded an IC50 [1] of over 5000 µM and an IC50 [2] of over 4000 µM.
`Nc1ncnc2c1ncn2[C@@H]1CCC[C@H]1NC(=O)c1cccc(Cl)c1` showed an IC50 [1] of over 2000 µM and an IC50 [2] of over 4000 µM.
For `Nc1ncnc2c1nc(Sc1ncccn1)n2C1O[C@H](CO)[C@@H](O)[C@H]1O` (stereo partly drawn), the IC50 [3] was 8000 µM, the IC50 [1] was 4000 µM and the IC50 [2] was 2000 µM.
Compound `Nc1ncnc2c1ncn2C1O[C@H](CNC(=O)C(c2ccccc2)c2ccccc2)[C@@H](O)[C@H]1O` (stereo partly drawn) has an IC50 [3] of 250 µM, an IC50 [1] of 250 µM and an IC50 [2] of 250 µM.
Work on `Nc1ncnc2c1nc(SC1CCCCC1)n2C1O[C@H](CO)[C@@H](O)[C@H]1O` (stereo partly drawn) yielded an IC50 [3] of over 2000 µM, an IC50 [1] of over 2000 µM and an IC50 [2] of over 1000 µM.
Compound `CCc1ccc(-c2ccc(C(=O)NC[C@H]3OC(n4cnc5c(N)ncnc54)[C@H](O)[C@@H]3O)cc2)cc1` (stereo partly drawn) has an IC50 [3] of over 2000 µM, an IC50 [1] of 750 µM and an IC50 [2] of over 1000 µM.
For `Nc1ncnc2c1ncn2[C@@H]1O[C@H](CO)[C@@H](O)[C@H]1O` [ADENOSINE], the IC50 [3] was 35000 µM, the IC50 [1] was 50000 µM and the IC50 [2] was 100000 µM.
